Reference: article PMC2755634 (Clinical cancer research : an official journal of the …, 2009)

Key:
[1] = system: CYP1A1, CYP1A2, CYP1B1 (EROD activity); assay: EROD activity in intact HepG2 cells; type: cell-based, human; details: 24 hours; for inhibition of TCDD (PAH)-induced EROD activity: 50 μM compound + 250 pmol TCDD; for induction of EROD activity: 50 μM compound alone
[2] = system: HepG2 cells; assay: MTT cell viability assay; type: cell-based, human; details: 0−100 μM, data not shown
Procedure, shortened: (§1)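 Viability was read as MTT tetrazolium reduction in confluent HepG2 (RPMI 1640) or LS180 (Eagle's MEM with Earle's balanced salts) cells at 37 °C, 5% CO2. Test compound was given at 0–100 µmol/L from DMSO stock; final DMSO ≤0.1%.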

[3] = rats; cited from earlier work
[4] = target: T1, aryl hydrocarbon receptor (AhR) (Homo sapiens, UniProt P35869); assay: Chromatin immunoprecipitation; details: HepG2; 50 μM compound + 10 nmol TCDD; 90 minutes; TCDD alone 6.2-fold
T1 sequence (P35869 11-848): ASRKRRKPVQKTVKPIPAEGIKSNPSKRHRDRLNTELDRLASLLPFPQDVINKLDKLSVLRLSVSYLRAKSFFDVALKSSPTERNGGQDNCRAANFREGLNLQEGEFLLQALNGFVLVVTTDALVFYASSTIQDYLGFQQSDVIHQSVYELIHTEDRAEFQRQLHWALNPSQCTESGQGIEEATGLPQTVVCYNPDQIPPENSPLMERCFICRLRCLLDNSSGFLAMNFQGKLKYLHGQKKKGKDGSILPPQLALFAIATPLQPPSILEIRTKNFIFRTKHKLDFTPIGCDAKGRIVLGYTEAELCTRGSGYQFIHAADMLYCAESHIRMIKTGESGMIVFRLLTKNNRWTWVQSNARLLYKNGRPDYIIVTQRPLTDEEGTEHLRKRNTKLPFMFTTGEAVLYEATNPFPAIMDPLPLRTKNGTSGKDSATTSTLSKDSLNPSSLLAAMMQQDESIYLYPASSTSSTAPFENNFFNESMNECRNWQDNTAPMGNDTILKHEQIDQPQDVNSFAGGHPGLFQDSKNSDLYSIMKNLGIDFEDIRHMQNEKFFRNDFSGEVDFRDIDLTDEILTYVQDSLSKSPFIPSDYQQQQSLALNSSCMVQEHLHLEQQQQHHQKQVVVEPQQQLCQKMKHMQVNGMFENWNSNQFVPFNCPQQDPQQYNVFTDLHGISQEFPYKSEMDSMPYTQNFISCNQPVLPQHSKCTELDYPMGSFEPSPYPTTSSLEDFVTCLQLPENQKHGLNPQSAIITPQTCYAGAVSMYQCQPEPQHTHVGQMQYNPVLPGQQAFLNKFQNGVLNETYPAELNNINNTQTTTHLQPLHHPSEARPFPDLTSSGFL

[5] = system: CYP1A2 mRNA; assay: CYP1A2 mRNA expression by RT-PCR in HepG2 cells; details: co-treatment with 250 pmol TCDD or 1 μM DMBA, 24 hours
[6] = system: phase II genes; assay: Phase II gene expression; type: cell-based, human; details: RT-PCR
[7] = target: T2, CYP1A1 (Homo sapiens, UniProt P04798); assay: Recombinant CYP1A1 Supersomes EROD activity; type: biochemical; details: for change of Vmax with increasing compound concentration / nature of CYP1A1 inhibition (Michaelis-Menten kinetic analysis): recombinant CYP1A1 Supersomes
T2 sequence (P04798 1-512): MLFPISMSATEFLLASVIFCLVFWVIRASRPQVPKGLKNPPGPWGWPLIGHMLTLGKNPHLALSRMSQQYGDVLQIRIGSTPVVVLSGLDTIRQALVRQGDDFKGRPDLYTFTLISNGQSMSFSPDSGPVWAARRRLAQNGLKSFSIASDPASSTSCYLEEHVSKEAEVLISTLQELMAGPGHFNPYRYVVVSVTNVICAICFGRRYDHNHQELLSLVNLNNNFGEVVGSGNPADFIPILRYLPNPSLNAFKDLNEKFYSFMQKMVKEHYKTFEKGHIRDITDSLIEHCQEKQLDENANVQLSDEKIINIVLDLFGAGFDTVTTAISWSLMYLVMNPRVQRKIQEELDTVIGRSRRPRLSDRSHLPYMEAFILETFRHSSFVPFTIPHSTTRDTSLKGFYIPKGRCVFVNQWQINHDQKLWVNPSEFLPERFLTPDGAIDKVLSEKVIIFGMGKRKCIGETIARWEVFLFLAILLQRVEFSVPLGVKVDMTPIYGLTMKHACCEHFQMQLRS

[8] = system: CYP1A2 mRNA; assay: CYP1A2 mRNA expression by RT-PCR in LS180 cells; details: co-treatment with 250 pmol TCDD or 1 μM DMBA, 24 hours
[9] = system: CYP1B1 mRNA; assay: CYP1B1 mRNA expression by RT-PCR in HepG2 cells; details: 24 hours; for effect on TCDD- and DMBA-induced CYP1B1 mRNA expression: co-treatment with 250 pmol TCDD or 1 μM DMBA
[10] = system: CYP1A1 heterogeneous nuclear RNA (hnCYP1A1); assay: CYP1A1 gene transcription rate; details: HepG2; co-treatment with 250 pmol TCDD or 1 μM DMBA
[11] = system: CYP1B1 mRNA; assay: CYP1B1 mRNA expression by RT-PCR in LS180 cells; details: 24 hours; for effect on TCDD- and DMBA-induced CYP1B1 mRNA expression: co-treatment with 250 pmol TCDD or 1 μM DMBA
[12] = system: CYP1A1 mRNA; assay: CYP1A1 mRNA expression by RT-PCR in LS180 cells; details: co-treatment with 250 pmol TCDD or 1 μM DMBA, 24 hours
[13] = system: LS180 cells; assay: MTT cell viability assay; type: cell-based, human; details: 0−100 μM, data not shown
Procedure, shortened: as §1

[14] = system: CYP1A1 mRNA; assay: CYP1A1 mRNA expression by RT-PCR in HepG2 cells; details: co-treatment with 250 pmol TCDD or 1 μM DMBA, 24 hours
[15] = target: T3, CYP1B1 (Homo sapiens, UniProt Q16678); assay: Recombinant CYP1B1 Supersomes EROD activity; type: biochemical
T3 sequence (Q16678 1-543): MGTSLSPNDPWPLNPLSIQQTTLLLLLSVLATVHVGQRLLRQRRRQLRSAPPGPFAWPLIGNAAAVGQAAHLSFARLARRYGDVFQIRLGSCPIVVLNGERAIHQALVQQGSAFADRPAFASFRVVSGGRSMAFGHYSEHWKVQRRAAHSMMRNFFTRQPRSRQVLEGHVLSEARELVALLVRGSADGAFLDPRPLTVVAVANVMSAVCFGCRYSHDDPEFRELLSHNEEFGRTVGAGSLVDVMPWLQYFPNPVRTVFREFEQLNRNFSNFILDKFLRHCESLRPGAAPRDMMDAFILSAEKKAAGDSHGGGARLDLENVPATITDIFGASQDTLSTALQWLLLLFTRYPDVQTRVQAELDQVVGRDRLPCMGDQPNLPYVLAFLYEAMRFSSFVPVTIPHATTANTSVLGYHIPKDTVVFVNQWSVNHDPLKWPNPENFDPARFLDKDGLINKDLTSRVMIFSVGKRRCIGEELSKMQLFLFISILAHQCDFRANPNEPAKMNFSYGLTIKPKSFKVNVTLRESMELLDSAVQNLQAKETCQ

[16] = system: G6PD mRNA; assay: G6PD mRNA expression by RT-PCR in HepG2 cells; type: cell-based, human; details: 50 μM, 24 hours, over 18S RNA control
[17] = target: T4, CYP1A2 (Homo sapiens, UniProt P05177); assay: Recombinant CYP1A2 Supersomes EROD activity; type: biochemical
T4 sequence (P05177 1-516): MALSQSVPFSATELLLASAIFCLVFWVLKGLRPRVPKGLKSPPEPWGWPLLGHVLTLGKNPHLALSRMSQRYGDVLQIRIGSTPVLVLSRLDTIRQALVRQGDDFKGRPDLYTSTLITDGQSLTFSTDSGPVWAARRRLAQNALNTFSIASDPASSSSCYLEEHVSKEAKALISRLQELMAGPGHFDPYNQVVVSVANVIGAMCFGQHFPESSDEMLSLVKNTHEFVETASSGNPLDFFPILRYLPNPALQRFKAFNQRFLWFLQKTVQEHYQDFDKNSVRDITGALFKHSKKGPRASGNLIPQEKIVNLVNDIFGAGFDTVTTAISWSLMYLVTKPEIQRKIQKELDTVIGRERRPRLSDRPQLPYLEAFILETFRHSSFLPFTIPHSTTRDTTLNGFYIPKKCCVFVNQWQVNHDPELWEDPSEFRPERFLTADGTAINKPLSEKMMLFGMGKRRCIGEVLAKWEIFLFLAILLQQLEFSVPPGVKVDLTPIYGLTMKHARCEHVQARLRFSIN

[18] = system: catalase and glutathione reductase; details: 25 μM; cited from earlier work
[19] = system: CYP1A1 heterogeneous nuclear RNA (hnCYP1A1)

O=C(Cc1ccccc1Nc1c(Cl)cccc1Cl)Oc1ccc(-c2cc(=S)ss2)cc1 [ACS 15, 2-[(2,6-dichlorophenyl)amino]benzeneacetic acid 4-(3H-1,2,dithiol-3-thione-5-yl)phenyl ester]
inhibition of TCDD (PAH)-induced EROD activity [1]: inhibited | cell viability (MTT) [2]: non-toxic | less gastro-intestinal damage than diclofenac [3]: > 90% | level of activated AhR on co-treatment with TCDD (ChIP) [4]: 2.6 fold | effect on TCDD- and DMBA-induced CYP1A2 mRNA expression [5]: inhibited in a concentration-dependent manner | effect on phase II gene expression [6]: No significant increases | change of Vmax with increasing compound concentration [7]: unchanged | nature of CYP1A1 inhibition (Michaelis-Menten kinetic analysis) [7]: competitive | effect on TCDD- and DMBA-induced CYP1A2 mRNA expression [8]: inhibited in a concentration-dependent manner | effect on TCDD- and DMBA-induced CYP1B1 mRNA expression [9]: inhibited in a concentration-dependent manner | effect on TCDD- and DMBA-stimulated hnCYP1A1 expression [10]: abrogated the stimulatory effects | effect on TCDD- and DMBA-induced CYP1B1 mRNA expression [11]: inhibited in a concentration-dependent manner | effect on TCDD- and DMBA-induced CYP1A1 mRNA expression [12]: inhibited in a concentration-dependent manner | cell viability (MTT) [13]: non-toxic | effect on TCDD- and DMBA-induced CYP1A1 mRNA expression [14]: inhibited in a concentration-dependent manner

CC1=C(CC(=O)Oc2ccc(-c3cc(=S)ss3)cc2)c2cc(F)ccc2/C1=C\c1ccc([S+](C)[O-])cc1 (stereo not shown) [ACS 18, (Z)-5-Fluoro-2-methyl-1-[[4-(methylsulfinyl)phenyl]-methylene]-1H-indene-3-acetic acid 4-(5-thioxo-5H-[1,2]dithiol-3-yl)-phenyl ester]
inhibition of TCDD (PAH)-induced EROD activity [1]: inhibited | induction of EROD activity [1]: 0.46 +/− 0.01 pmoles/min/well | cell viability (MTT) [2]: non-toxic | effect on TCDD- and DMBA-induced CYP1A2 mRNA expression [5]: similar | IC50 [7]: 40 nM | change of Vmax with increasing compound concentration [7]: unchanged | nature of CYP1A1 inhibition (Michaelis-Menten kinetic analysis) [7]: competitive | IC50 [15]: 230 nM | effect on TCDD- and DMBA-induced CYP1A2 mRNA expression [8]: similar | effect on TCDD- and DMBA-induced CYP1B1 mRNA expression [9]: similar | increase in G6PD mRNA expression [16]: 1.5 fold | effect on TCDD- and DMBA-stimulated hnCYP1A1 expression [10]: similar | effect on TCDD- and DMBA-induced CYP1B1 mRNA expression [11]: similar | effect on TCDD- and DMBA-induced CYP1A1 mRNA expression [12]: similar | cell viability (MTT) [13]: non-toxic | effect on TCDD- and DMBA-induced CYP1A1 mRNA expression [14]: similar | IC50 [17]: 3100 nM

COc1ccc(-c2cc(=S)ss2)cc1 [ADT, 5-[p-methoxyphenyl]-1,2-dithiole-3-thione]
increases in the phase II enzymes catalase and glutathione reductase [18]: less than 2 fold

Cc1c2ccccc2c(C)c2c1ccc1ccccc12 [DMBA]
fold increase in hnCYP1A1 expression over DMSO control levels [19]: 12 fold | fold increase in CYP1B1 mRNA expression compared to DMSO controls ([9]; TCDD 250 pmol, DMBA 1 μM): 8.4 fold | fold increase in CYP1B1 mRNA expression compared to DMSO controls ([11]; TCDD 250 pmol, DMBA 1 μM): 2.5 fold

[Na+].[SH-] [NaHS]
inhibition of TCDD (PAH)-induced EROD activity [1]: not inhibited

O=C(O)Cc1ccccc1Nc1c(Cl)cccc1Cl [diclofenac]
inhibition of TCDD (PAH)-induced EROD activity [1]: not inhibited

CC1=C(CC(=O)O)c2cc(F)ccc2/C1=C\c1ccc([S+](C)[O-])cc1 (stereo not shown) [sulindac]
inhibition of TCDD (PAH)-induced EROD activity [1]: not inhibited | induction of EROD activity [1]: 4.45 +/− 0.09 pmoles/min/well
